Series [1] has as its system HepG2. The experiment in a line: Antitumor activity against human HepG2 cells incubated with drug dissolved in olive oil after 48 hrs by MTT assay. The series is classed as functional, cell-based. The note with it: HepG2, 48 h. In outline:
(§1)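 HepG2 cells (trypan blue viability >97%) grown in RPMI-1640 with L-glutamine and 10% fetal calf serum, seeded at 3×10³ cells/well. Compounds in olive oil or DMSO were tested at 10, 50 and 100 for 24, 48 and 72 h. MTT (0.5 mg/ml) added, formazan dissolved in DMSO, OD read at 570 nm (ref 690 nm). Reported as % growth inhibition vs control; run in triplicate.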

The subject of series [2] is HepG2. Description: Antitumor activity against human HepG2 cells incubated with drug dissolved in olive oil after 72 hrs by MTT assay. The note with it: HepG2, 72 h. In kind it is functional, cell-based. In outline: as §1
Series [3] has as its system HepG2. The experiment in a line: Antitumor activity against human HepG2 cells incubated with drug dissolved in DMSO after 48 hrs by MTT assay. In kind it is functional, cell-based. The note with it: HepG2, 48 h. In outline: as §1
Series [4] deals with HepG2. The experiment in a line: Antitumor activity against human HepG2 cells incubated with drug dissolved in DMSO after 72 hrs by MTT assay. In kind it is functional, cell-based. The note with it: HepG2, 72 h. In outline:
as §1

The subject of series [5] is Mus musculus. The experiment in a line: Toxicity in mouse EAC cells transplanted Swiss albino mouse assessed as change in hematocrit content at 25 mg/kg. ip dissolved in DMSO for 14 days measured after final dose by 18 hrs fasting. In kind it is organism-based, Ehrlich. Also noted: dose 25 mg/kg, route intraperitoneal. The note with it: in vivo. In outline: (§2)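 Mice (n = 5/group) given 2×10⁶ EAC cells in 0.2 ml i.p. Treatment was 25 mg/kg b.wt. i.p. in DMSO, every other day for 14 days. Animals were fasted 18 h after the last dose, then sacrificed. Tumour volume, haemoglobin, haematocrit, total WBC and body weight recorded. Normal and untreated EAC groups served as controls. Mean ± SE.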

In series [6] the test system is Mus musculus. The experiment in a line: Toxicity in mouse EAC cells transplanted Swiss albino mouse assessed as change in hemoglobin content at 25 mg/kg. ip dissolved in DMSO for 14 days measured after final dose by 18 hrs fasting. The series is classed as organism-based, Ehrlich. Also noted: dose 25 mg/kg, route intraperitoneal. The note with it: in vivo. In outline:
as §2

The subject of series [7] is Mus musculus. The experiment in a line: Toxicity in mouse EAC cells transplanted Swiss albino mouse assessed as change in total WBC content at 25 mg/kg. ip dissolved in DMSO for 14 days measured after final dose by 18 hrs fasting. In kind it is organism-based, Ehrlich. Also noted: dose 25 mg/kg, route intraperitoneal. The note with it: in vivo. In outline: as §2
For series [8], the system named is Mus musculus. Description: Toxicity in mouse EAC cells transplanted Swiss albino mouse assessed as decrease in body weight at 25 mg/kg. ip dissolved in DMSO for 14 days measured after final dose by 18 hrs fasting. In kind it is organism-based, Ehrlich. Also noted: dose 25 mg/kg, route intraperitoneal; scale not given: the % may be the effect or the level left. The note with it: in vivo. In outline: as §2

Series [9] can be described thus: Antitumor activity in mouse EAC cells transplanted in Swiss albino mouse assessed as decrease in tumor volume at 25 mg/kg. ip dissolved in DMSO for 14 days measured after final dose by 18 hrs fasting. In kind it is functional, Ehrlich. More on the design: unit not given here. The note with it: route intraperitoneal. In outline: as §2
The species named for series [10] is Mus musculus. Description: Toxicity in mouse EAC cells transplanted Swiss albino mouse assessed as loss of appetite. The series is classed as organism-based. The note with it: ehrlich.
The species entered for series [11] is Mus musculus. The experiment in a line: Toxicity in mouse EAC cells transplanted Swiss albino mouse assessed as induction of dizziness. The series is classed as organism-based. The note with it: ehrlich.
The species entered for series [12] is Mus musculus. The experiment in a line: Toxicity in mouse EAC cells transplanted Swiss albino mouse assessed as induction of errection of hair. In kind it is organism-based. The note with it: ehrlich.
The species entered for series [13] is Mus musculus. The experiment in a line: Toxicity in mouse EAC cells transplanted Swiss albino mouse assessed as induction of hypothermia. In kind it is organism-based. The note with it: ehrlich.
Series [14] concerns Mus musculus. Description: Toxicity in mouse EAC cells transplanted Swiss albino mouse assessed as change in hematocrit content at 20 mg/kg. ip dissolved in DMSO for 14 days measured after final dose by 18 hrs fasting. The series is classed as organism-based, Ehrlich. The note with it: in vivo. More on the design: dose 20 mg/kg, route intraperitoneal. In outline: (§3)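 Reference-drug group (n = 5): mice given 2×10⁶ EAC cells in 0.2 ml i.p., then 20 mg/kg b.wt. for 14 days. Fasted 18 h after the last dose, then sacrificed. Tumour volume, haemoglobin, haematocrit, total WBC and body weight measured against normal and untreated EAC groups. Mean ± SE.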

Series [15] concerns Mus musculus. Description: Toxicity in mouse EAC cells transplanted Swiss albino mouse assessed as change in total WBC content at 20 mg/kg. ip dissolved in DMSO for 14 days measured after final dose by 18 hrs fasting. In kind it is organism-based, Ehrlich. Also noted: dose 20 mg/kg, route intraperitoneal. The note with it: in vivo. In outline: as §3
For series [16], the system named is Mus musculus. Description: Toxicity in mouse EAC cells transplanted Swiss albino mouse assessed as decrease in body weight at 20 mg/kg. ip dissolved in DMSO for 14 days measured after final dose by 18 hrs fasting. The series is classed as functional, Ehrlich. More on the design: scale not given: the % may be the effect or the level left. The note with it: route intraperitoneal. In outline:
as §3

Series [17] can be described thus: Antitumor activity in mouse EAC cell transplanted in Swiss albino mouse assessed as decrease in tumor volume at 20 mg/kg. ip dissolved in DMSO for 14 days measured after final dose by 18 hrs fasting. The series is classed as functional, Ehrlich. The note with it: route intraperitoneal. In outline:
as §3

With `CC(=O)O[C@H]1CC[C@H]2[C@@H]3CC[C@H]4Cc5c(C#N)c(N)n(-c6ccccc6)c(=S)c5C[C@]4(C)[C@H]3CC[C@]12C`, the IC50 in series [1] was 48 µM; in [2], 40 µM; in series [3], more than 100 µM; in [4], more than 100 µM. The Activity is 33.8% in [5]; 12.6% in series [6]; 5.75 /10'3mm'-3 in [7]; 18% in [8]; 0 in series [9]; “Non-toxic” in series [10]. Besides, the Activity entry in [11], in series [12] and in series [13] was “Non-toxic” in each case.

Take `COc1ccc(C2Oc3nc(N)c(C#N)c(N)c3C3=C2C[C@@]2(C)[C@@H](CC[C@@H]4[C@@H]2CC[C@]2(C)[C@@H](OC(C)=O)CC[C@@H]42)C3)cc1` (some centres undefined): the concentration for half-maximal inhibition (IC50) was 48 µM in series [1], 41 µM in [2], 95 µM in series [3] and more than 100 µM in series [4]. Further, the Activity in series [5] is recorded as 38.3%; in [6], 12.65%; in [7] it was 7.35 /10'3mm'-3; in [8], 21.5%; in series [9], 0; in series [10], “Non-toxic”. Further, the Activity entry in series [11], in series [12] and in series [13] was “Non-toxic” throughout.

Regarding `CC(=O)O[C@H]1CC[C@H]2[C@@H]3CC[C@H]4CNC(=O)CC[C@]4(C)[C@H]3CC[C@]12C`, the concentration for half-maximal inhibition (IC50) in series [1] was determined as 47 µM; in series [2], 35 µM; in [3], 42 µM; in [4], 40 µM. Besides, the Activity is 38.56% in series [5]; 12.96% in series [6]; 6.46 /10'3mm'-3 in [7]; 20.33% in [8]; 0 in series [9]; “Non-toxic” in series [10]. Moreover, the Activity entry in series [11], in series [12] and in [13] was “Non-toxic” throughout.

In the case of `CC(=O)O[C@H]1CC[C@H]2[C@@H]3CC[C@H]4CC5=C(C[C@]4(C)[C@H]3CC[C@]12C)C(c1ccccc1)OC(N)=C5C#N` (some centres undefined), the IC50 came to 46 µM in series [1], 30 µM in series [2], 81 µM in [3] and 73 µM in series [4]. Besides, the Activity in series [5] is 36.6%; in series [6] it was 12.5%; in [7], 5.9 /10'3mm'-3; in series [8] it was 18.66%; in series [9], 0; in series [10], “Non-toxic”. The Activity entry in series [11], in series [12] and in series [13] was “Non-toxic” each time.

Take `CC(=O)O[C@H]1CC[C@H]2[C@@H]3CC[C@H]4C/C(=N/n5c(-c6ccccc6)csc5=S)CC[C@]4(C)[C@H]3CC[C@]12C`: the half-maximal inhibitory concentration (IC50) in series [1] turned out to be 47 µM; in [2], 37 µM; in [3], 85 µM; in series [4] it was 90 µM. The Activity is given as 42.7% in series [5]; 10.7% in series [6]; 5.66 /10'3mm'-3 in [7]; 20% in series [8]; 0 in [9]; “Non-toxic” in [10]. Also, the Activity result in series [11], in series [12] and in series [13] was “Non-toxic” in each case.

As for `O=c1[nH]cc(F)c(=O)[nH]1` [FLUOROURACIL], the Activity in [14] was 10.73%; in series [15] it was 6.4 /10'3mm'-3; in series [16], 23%; in series [17] it was 0 mL⁻¹.
